High-throughput results: PubChem BioAssay, several laboratories
Most compounds without a hit are left out; they make up all but 4.3% or so of the library.
MC4R barr agon – human MC4R agonism via beta-arrestin | 360,000 compounds, 0.98% hits | P32245 | activation, % at 8.9 µM | U2OS MC4R beta-arrestin complementation, luminescence; percent of melanotan II response, DMSO zero | AID 540308;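 active = activation above a per-plate cutoff, the mean activation of sample wells on that plate plus 3 SD, cut at about 8% in these data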
MC4R antagonist – antagonists of human melanocortin 4 receptor (MC4R). MC4R-expressing cells, MTII-stimulated cAMP, LANCE TR-FRET. inhibition, % at 6.5 µM. 360,000 compounds, 0.48% hits. AID 540295;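 active = inhibition above its plate's cutoff, the mean of tested wells on that plate plus 3 SD, cut at about 29% in these data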;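 also: 0% = Melanotan II alone and 100% = Melanotan II plus saturating MCL0020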
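Material: U2OS-MC4R stable cell line | Reagent: Melanotan II challenge after compound preincubation | Doses: One concentration, 6.5 µM nominal | Incubation: 30-min compound preincubation, 1-h Melanotan II challenge, 1-h detection, room temperature | Signal: TR-FRET cAMP assay | Replicates: One well per compound, no replicates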
TAAR1 antag – antagonists of human TAAR1; 360,000 compounds, 1.5% hits; inhibition, % at 3 µM; CHO RD-HGA16 TAAR1, Fluo-8 calcium fluorescence, antagonist;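 active = inhibition above a per-plate cutoff, the mean inhibition of test compounds on that plate plus 3 SD, cut at about 49% in these data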;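 also: 0% = DMSO plus EC80 beta-PEA response and 100% = DMSO alone without agonist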
Target sequence (Q96RJ0 whole entry, looked up): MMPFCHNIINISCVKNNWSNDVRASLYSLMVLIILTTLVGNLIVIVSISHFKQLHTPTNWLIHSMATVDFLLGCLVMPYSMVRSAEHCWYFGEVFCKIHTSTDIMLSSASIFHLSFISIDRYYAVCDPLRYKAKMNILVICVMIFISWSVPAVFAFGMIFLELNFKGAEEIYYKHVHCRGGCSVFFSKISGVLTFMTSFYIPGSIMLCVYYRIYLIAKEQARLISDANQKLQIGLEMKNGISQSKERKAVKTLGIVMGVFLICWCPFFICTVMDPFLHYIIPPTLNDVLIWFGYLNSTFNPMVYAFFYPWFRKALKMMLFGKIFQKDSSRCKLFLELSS
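Test system: hTAAR1-expressing CHO RD-HGA16 cells, Gα16-coupled; Probe or stimulus: EC80 β-phenethylamine stimulus; Compound dosing: single nominal final test compound concentration of 3 µM; Timing: 140 s kinetic read after compound, 140 s after agonist; Signal: Fluo-8 calcium-sensitive fluorescence; Measure: % inhibition of agonist calcium response; Controls: DMSO and EC80 PEA controls.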
B2AR ag – activates human beta-2 adrenergic receptor causing internalization; response, % (test concentration not listed); AID 504454; 340,000 compounds, 0.43% hits; Am2.2-beta2AR cells, FAP receptor internalization, flow cytometry;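 active = response above a set limit, near 3 SD of response in nonfluorescent compounds, cut at about 42% in these data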
HTR2A ag – mouse HTR2A agonism via beta-arrestin recruitment | P35363 | 360,000 compounds, 0.66% hits | CHO-K1 mHTR2A beta-arrestin complementation, luminescence; percent of 30 µM serotonin response | activation, % at 7.6 µM;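 active = activation above a run cutoff, the mean activation of all tested compounds plus 3 SD, cut at about 14% in these data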;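 also: 0% = plate median of compound wells and 100% = 30 µM serotonin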
TAAR1 agonist – agonists of human TAAR1. 360,000 compounds, 0.99% hits. activation, % at 3 µM. AID 624467. CHO RD-HGA16 TAAR1, Fluo-8 calcium fluorescence; vehicle wells 0%, saturating PEA agonist 100%. Q96RJ0;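 active = activation above the mean activation of all test compounds in the run plus 3 SD, cut at about 38% in these data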
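Signal – calcium-sensitive Fluo-8 signal, excitation 470-495, emission 515-575 nm · System – RD-HGA16 (CHO) cells co-expressing Gα16 and hTAAR1 · Incubation – 17-24 h seeding, 75 min 37 °C dye, 30 min RT · Compound dosing – 3 µM single concentration · Repeats – no replicates (n 1)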
MOR ag counter – OPRM1 agonism in mouse HTR2A counterscreen. 2,300 compounds, 5.3% hits. U2OS OPRM1 beta-arrestin PathHunter, luminescence; DMSO 0%, DAMGO 9.3 µM 100%. activation, % at 9.3 µM. shares compounds with HTR2A ag;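 active = mean activation above the mean of DMSO-only wells plus 3 SD, cut at about 0.5% in these data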
Target sequence (P35372 whole entry, looked up): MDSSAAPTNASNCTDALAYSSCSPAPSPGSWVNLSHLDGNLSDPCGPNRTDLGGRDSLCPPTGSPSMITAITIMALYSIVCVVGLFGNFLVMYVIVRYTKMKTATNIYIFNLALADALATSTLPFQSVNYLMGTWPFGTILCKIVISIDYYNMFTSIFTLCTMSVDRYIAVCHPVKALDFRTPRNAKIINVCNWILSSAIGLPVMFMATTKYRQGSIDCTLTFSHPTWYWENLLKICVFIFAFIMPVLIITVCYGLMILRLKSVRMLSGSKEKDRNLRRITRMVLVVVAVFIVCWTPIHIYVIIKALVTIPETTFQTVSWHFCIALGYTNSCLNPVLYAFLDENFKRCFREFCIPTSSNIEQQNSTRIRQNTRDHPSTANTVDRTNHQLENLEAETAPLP
HTR2A ag conf – confirmation of mouse HTR2A serotonin receptor agonists; shares compounds with HTR2A ag; CHO-K1 PathHunter beta-arrestin recruitment, luminescence; DMSO 0%, 30 µM serotonin 100%; activation, % at 7.6 µM; 2,300 compounds, 19% hits; AID 624381;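 active = mean activation across triplicates above the hit threshold derived in the original primary screen, cut at about 15% in these data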
* hit, by the source's call.

How did CCN(CC(=O)Nc1ccccc1C(F)(F)F)C(=O)CCS(=O)(=O)c1ccc(C)cc1 do in these assays?
MC4R barr agon: -2.9; MC4R antagonist: 0.4; TAAR1 antag: -9.8; B2AR ag: -4.6; HTR2A ag: -1.9; TAAR1 agonist: 2.4

What do the screens show for `CCN1CCN(C(=O)c2c(-c3ccccc3)noc2C)CC1`?
MC4R barr agon: 0.1; MC4R antagonist: -2.5; TAAR1 antag: 2.7; B2AR ag: 10.4; HTR2A ag: 16.7*; TAAR1 agonist: 0.3; MOR ag counter: -0.4; HTR2A ag conf: 1.0

What do the screens show for `CCOC(=O)CC1C(=O)NCCN1C(=S)NC(=O)c1ccccc1OC` (configuration not stated)?
MC4R barr agon: 0.4; MC4R antagonist: 1.9; TAAR1 antag: -20.2; B2AR ag: 4.9; HTR2A ag: 15.6*; TAAR1 agonist: 0.6; MOR ag counter: -0.8; HTR2A ag conf: -3.2

What do the screens show for `COc1ccc(NC(=O)C2CCCN2S(=O)(=O)c2ccc3c(c2)C(C)(C)C(=O)N3C)cc1` (configuration not stated)?
MC4R barr agon: 0.4; MC4R antagonist: 17.8; TAAR1 antag: -8.1; HTR2A ag: 34.1*; TAAR1 agonist: -0.4; MOR ag counter: -0.2; HTR2A ag conf: -3.1

Results for c1nc(N2CCN(Cc3ccc4c(c3)OCO4)CC2)c2[nH]cnc2n1 ?
MC4R barr agon: 0.1; MC4R antagonist: 16.2; TAAR1 antag: -0.5; B2AR ag: -0.5; HTR2A ag: 20.4*; TAAR1 agonist: 2.6; MOR ag counter: -0.2; HTR2A ag conf: 74.8*

Results for Cc1c(/C=N\NC(=O)C2(C)CC2(Cl)Cl)cnn1C (configuration not stated) ?
MC4R barr agon: -1.5; MC4R antagonist: -2.0; TAAR1 antag: -8.7; B2AR ag: -0.2; HTR2A ag: -0.7; TAAR1 agonist: 2.5

What do the screens show for `CCOC(=O)c1sc(NC(=O)CN2CC(C)OC(C)C2)nc1C` (configuration not stated)?
MC4R barr agon: 0.5; MC4R antagonist: 14.2; TAAR1 antag: 2.9; B2AR ag: 6.5; HTR2A ag: -1.7; TAAR1 agonist: 0.5

How did CCN1C(=O)[C@H]2[C@@H](c3ccc(C)cc3)N[C@]3(CCCN(Cc4cccn4C)C3=O)[C@H]2C1=O do in these assays?
MC4R barr agon: -0.6; MC4R antagonist: 3.0; TAAR1 antag: 13.4; HTR2A ag: 21.1*; TAAR1 agonist: 1.1; MOR ag counter: -0.5; HTR2A ag conf: -2.0

What do the screens show for `CCOC(=O)c1ccc(Oc2nc(OC)nc(N(C)C)n2)cc1`?
MC4R barr agon: -2.7; MC4R antagonist: 7.8; TAAR1 antag: 9.6; B2AR ag: -2.1; HTR2A ag: 17.6*; TAAR1 agonist: 6.7; MOR ag counter: -0.6; HTR2A ag conf: -0.3

Results for CC(C(=O)NCc1ccc(F)cc1)n1ccc2cc(S(=O)(=O)N3CCCC3)ccc21 (configuration not stated) ?
MC4R barr agon: 0.5; MC4R antagonist: 5.8; TAAR1 antag: -4.1; B2AR ag: 24.4; HTR2A ag: 15.2*; TAAR1 agonist: 1.3; MOR ag counter: 0.4; HTR2A ag conf: 0.0

What do the screens show for `Cn1cc(C(F)(F)F)nc1-c1ccc(OCC(O)CNCCOc2ccc(O)c(C(N)=O)c2)cc1` (configuration not stated)?
MC4R barr agon: 0.7; MC4R antagonist: 0.9; TAAR1 antag: -4.8; HTR2A ag: 32.9*; TAAR1 agonist: 0.0; MOR ag counter: -0.9; HTR2A ag conf: 116.5*

How did CC(=O)C1=C(C)N(Cc2ccc(F)cc2)C(=S)NC1c1ccc(Br)cc1 (configuration not stated) do in these assays?
TAAR1 antag: 2.7; TAAR1 agonist: 2.3

Results for CCOC(=O)c1sc2nc(C)nc(N3CCN(S(=O)(=O)c4ccccc4)CC3)c2c1C ?
MC4R barr agon: -0.8; MC4R antagonist: 17.7; TAAR1 antag: 26.0; B2AR ag: 1.4; HTR2A ag: 5.3; TAAR1 agonist: 0.2

How did CN(C(=O)c1ccccc1Cl)c1ccccc1C(=O)NCc1ccccc1 do in these assays?
MC4R barr agon: -3.0; MC4R antagonist: 1.6; TAAR1 antag: 24.9; B2AR ag: -0.3; HTR2A ag: 35.3*; TAAR1 agonist: 2.9; MOR ag counter: -0.8; HTR2A ag conf: -2.6

How did CC1=C(C(=O)OCc2ccccc2)C(c2cccc(Br)c2)NC(=O)N1 (configuration not stated) do in these assays?
MC4R barr agon: -2.2; MC4R antagonist: 2.3; TAAR1 antag: 3.4; B2AR ag: -6.6; HTR2A ag: 2.6; TAAR1 agonist: 2.5

What do the screens show for `COc1ccc(/C=N/NC(=O)c2ccc(NC(=O)C3CCCCC3)cc2)cc1O`?
MC4R barr agon: -1.7; MC4R antagonist: 1.8; TAAR1 antag: 1.7; B2AR ag: 10.5; HTR2A ag: 20.2*; TAAR1 agonist: 0.2; MOR ag counter: -0.6; HTR2A ag conf: -2.6

How did Cc1cc(C=O)sc1[B-](F)(F)F do in these assays?
MC4R barr agon: -1.2; MC4R antagonist: 6.2; TAAR1 antag: -9.2; B2AR ag: -7.3; HTR2A ag: 14.5*; TAAR1 agonist: 0.5; MOR ag counter: -0.3; HTR2A ag conf: 10.2

What do the screens show for `CC(CCc1ccccc1)NC(=O)c1ccccc1Cl` (configuration not stated)?
MC4R barr agon: -1.6; MC4R antagonist: -0.7; TAAR1 antag: 2.2; B2AR ag: 2.6; HTR2A ag: 24.4*; TAAR1 agonist: -0.5; MOR ag counter: -0.5; HTR2A ag conf: -4.1

How did Cn1nc(C(C)(C)C)cc1C(=O)N1CCCC(c2cc(C(=O)Nc3ccccc3Cl)no2)C1 (configuration not stated) do in these assays?
MC4R barr agon: 0.1; MC4R antagonist: 14.8; TAAR1 antag: 34.1; HTR2A ag: 4.9; TAAR1 agonist: 0.5

How did CCCN(CCC)CCN1CCN(C(=O)[C@H](CCc2ccccc2)NC(=O)[C@H]2O[C@@H](n3cnc4c(N)ncnc43)[C@H](O)[C@@H]2O)CC1 do in these assays?
TAAR1 antag: -6.2; TAAR1 agonist: 2.3

How did c1cc2c(cc1CN1CCOCC1)OCO2 do in these assays?
MC4R barr agon: -1.1; MC4R antagonist: 8.6; TAAR1 antag: -17.5; B2AR ag: 1.4; HTR2A ag: 0.0; TAAR1 agonist: 1.6

Results for CCc1ccc(S(=O)(=O)NCC2(N3CCOCC3)CCCCC2)cc1 ?
MC4R barr agon: -2.2; MC4R antagonist: 12.0; TAAR1 antag: -13.3; B2AR ag: -4.0; HTR2A ag: -0.9; TAAR1 agonist: 3.4
